Assay results: the M2OR odorant receptor database
Where a chain is given by its changes, count along the chain named.

Assays:
Conditions in all cases: stereoisomer not certain
OR52I1 (Homo sapiens) = molecular target: T1, OR52I1 (Homo sapiens) (UniProt Q8NGK6)
T1 sequence (whole entry): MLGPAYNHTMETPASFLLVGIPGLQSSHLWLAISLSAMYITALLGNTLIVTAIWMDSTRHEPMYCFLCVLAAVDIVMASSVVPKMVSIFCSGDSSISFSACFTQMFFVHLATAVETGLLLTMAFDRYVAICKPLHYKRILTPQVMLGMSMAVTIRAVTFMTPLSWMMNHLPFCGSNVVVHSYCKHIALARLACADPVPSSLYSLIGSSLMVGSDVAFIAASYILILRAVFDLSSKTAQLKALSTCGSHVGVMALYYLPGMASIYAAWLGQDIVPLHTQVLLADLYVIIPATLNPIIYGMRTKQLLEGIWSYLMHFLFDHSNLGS
In short: (§1)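 Assay methods differ from source to source, frequently being transient luciferase assays in mammalian cell lines. For each receptor–molecule pair, the label responsive (active) applies when the original authors judged the measured signal statistically different from baseline, and non-responsive (inactive) applies otherwise.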

OR52I2 (Homo sapiens) = molecular target: T2, OR52I2 (Homo sapiens) (UniProt Q8NH67)
T2 sequence (whole entry): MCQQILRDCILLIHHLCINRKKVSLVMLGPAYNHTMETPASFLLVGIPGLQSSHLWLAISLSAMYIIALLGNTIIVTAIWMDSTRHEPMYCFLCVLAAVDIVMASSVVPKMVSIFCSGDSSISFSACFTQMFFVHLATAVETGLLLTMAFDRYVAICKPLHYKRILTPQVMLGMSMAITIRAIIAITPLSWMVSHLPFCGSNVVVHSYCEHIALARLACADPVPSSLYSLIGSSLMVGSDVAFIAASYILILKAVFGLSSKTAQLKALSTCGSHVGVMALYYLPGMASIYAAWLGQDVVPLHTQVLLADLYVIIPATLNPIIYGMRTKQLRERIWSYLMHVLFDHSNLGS
In short: as §1

OR52J3 (Homo sapiens) = OR52J3 (Homo sapiens) (UniProt Q8NH60)
In short: as §1

OR52K1 (Homo sapiens) = molecular target: T3, OR52K1 (Homo sapiens) (UniProt Q8NGK4)
T3 sequence (whole entry): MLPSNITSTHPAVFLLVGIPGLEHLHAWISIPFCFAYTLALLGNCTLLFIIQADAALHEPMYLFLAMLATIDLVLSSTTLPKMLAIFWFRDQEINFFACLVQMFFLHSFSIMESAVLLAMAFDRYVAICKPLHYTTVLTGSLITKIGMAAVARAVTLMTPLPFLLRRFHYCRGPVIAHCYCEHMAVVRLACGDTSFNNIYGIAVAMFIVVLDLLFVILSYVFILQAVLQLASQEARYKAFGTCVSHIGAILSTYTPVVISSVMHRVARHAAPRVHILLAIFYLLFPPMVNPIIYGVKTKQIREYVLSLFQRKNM
In short: as §1

OR52K2 (Homo sapiens) = molecular target: T4, OR52K2 (Homo sapiens) (UniProt Q8NGK3)
T4 sequence (whole entry): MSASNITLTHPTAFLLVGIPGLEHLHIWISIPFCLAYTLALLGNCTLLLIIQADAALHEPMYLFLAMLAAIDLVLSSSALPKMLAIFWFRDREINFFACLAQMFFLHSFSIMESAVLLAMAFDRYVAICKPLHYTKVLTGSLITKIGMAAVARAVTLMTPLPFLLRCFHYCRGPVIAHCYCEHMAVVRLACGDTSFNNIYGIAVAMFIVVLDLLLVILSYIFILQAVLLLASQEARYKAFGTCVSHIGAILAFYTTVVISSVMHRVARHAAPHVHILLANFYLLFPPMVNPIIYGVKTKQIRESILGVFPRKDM
In short: as §1

OR52L1 (Homo sapiens) [1] = molecular target: T5, OR52L1 (Homo sapiens) (UniProt Q8NGH7)
T5 sequence (whole entry): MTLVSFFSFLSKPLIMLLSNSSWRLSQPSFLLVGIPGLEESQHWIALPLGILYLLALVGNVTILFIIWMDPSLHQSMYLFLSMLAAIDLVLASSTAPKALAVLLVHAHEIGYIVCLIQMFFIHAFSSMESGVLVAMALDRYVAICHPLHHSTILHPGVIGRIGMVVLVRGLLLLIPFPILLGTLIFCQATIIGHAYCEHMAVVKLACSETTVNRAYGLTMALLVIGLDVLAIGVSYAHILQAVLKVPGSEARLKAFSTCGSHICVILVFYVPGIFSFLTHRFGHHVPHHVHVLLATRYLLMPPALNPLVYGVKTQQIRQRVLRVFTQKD
In short: as §1

OR52M1 (Homo sapiens) = molecular target: T6, OR52M1 (Homo sapiens) (UniProt Q8NGK5)
T6 sequence (whole entry): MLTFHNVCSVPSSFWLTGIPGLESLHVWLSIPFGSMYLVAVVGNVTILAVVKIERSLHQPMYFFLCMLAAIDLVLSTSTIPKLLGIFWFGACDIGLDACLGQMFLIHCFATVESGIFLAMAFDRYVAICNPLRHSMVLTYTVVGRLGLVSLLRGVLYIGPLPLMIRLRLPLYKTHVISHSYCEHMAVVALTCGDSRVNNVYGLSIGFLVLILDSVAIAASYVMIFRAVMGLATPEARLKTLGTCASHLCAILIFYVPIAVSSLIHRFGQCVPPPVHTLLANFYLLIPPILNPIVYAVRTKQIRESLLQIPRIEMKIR
In short: as §1

OR52N1 (Homo sapiens) = molecular target: T7, OR52N1 (Homo sapiens) (UniProt Q8NH53)
T7 sequence (whole entry): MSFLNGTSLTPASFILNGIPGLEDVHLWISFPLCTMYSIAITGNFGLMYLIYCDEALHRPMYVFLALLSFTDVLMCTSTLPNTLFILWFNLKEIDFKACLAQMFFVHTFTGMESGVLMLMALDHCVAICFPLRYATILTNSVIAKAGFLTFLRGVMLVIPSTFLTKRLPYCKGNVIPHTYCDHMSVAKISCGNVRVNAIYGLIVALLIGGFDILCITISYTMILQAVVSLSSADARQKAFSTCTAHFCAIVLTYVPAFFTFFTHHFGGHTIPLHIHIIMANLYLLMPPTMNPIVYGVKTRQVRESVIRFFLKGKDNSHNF
In short: as §1

OR52N2 (Homo sapiens) = molecular target: T8, OR52N2 (Homo sapiens) (UniProt Q8NGI0)
T8 sequence (whole entry): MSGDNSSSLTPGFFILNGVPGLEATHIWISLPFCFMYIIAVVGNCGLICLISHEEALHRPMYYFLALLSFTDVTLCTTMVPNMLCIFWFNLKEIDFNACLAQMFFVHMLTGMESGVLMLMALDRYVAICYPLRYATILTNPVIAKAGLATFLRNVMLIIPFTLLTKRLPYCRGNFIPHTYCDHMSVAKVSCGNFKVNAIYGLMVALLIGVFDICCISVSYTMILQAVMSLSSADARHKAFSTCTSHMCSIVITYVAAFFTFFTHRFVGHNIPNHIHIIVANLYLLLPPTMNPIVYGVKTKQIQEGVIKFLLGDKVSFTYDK
In short: as §1

OR52N4 (Homo sapiens) = molecular target: T9, OR52N4 (Homo sapiens) (UniProt Q8NGI2)
T9 sequence (whole entry): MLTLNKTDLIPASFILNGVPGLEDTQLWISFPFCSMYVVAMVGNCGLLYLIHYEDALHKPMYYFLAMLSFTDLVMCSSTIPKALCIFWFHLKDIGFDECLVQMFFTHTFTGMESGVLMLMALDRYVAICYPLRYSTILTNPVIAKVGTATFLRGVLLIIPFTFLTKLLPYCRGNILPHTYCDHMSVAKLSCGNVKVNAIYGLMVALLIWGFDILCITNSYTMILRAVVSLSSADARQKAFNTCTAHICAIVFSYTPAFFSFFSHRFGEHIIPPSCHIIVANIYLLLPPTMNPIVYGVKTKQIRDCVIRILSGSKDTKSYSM
In short: as §1

OR52N5 (Homo sapiens) = molecular target: T10, OR52N5 (Homo sapiens) (UniProt Q8NH56)
T10 sequence (whole entry): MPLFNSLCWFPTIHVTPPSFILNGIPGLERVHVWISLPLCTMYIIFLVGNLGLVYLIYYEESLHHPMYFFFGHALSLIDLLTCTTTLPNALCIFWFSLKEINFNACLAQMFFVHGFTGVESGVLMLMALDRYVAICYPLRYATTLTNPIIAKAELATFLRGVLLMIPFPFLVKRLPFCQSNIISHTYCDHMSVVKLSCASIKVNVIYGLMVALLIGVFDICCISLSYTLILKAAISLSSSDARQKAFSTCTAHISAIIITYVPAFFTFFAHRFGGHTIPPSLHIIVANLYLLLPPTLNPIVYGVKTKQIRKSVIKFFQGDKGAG
In short: as §1

OR52R1 (Homo sapiens) = molecular target: T11, OR52R1 (Homo sapiens) (UniProt Q8NGF1)
T11 sequence (whole entry): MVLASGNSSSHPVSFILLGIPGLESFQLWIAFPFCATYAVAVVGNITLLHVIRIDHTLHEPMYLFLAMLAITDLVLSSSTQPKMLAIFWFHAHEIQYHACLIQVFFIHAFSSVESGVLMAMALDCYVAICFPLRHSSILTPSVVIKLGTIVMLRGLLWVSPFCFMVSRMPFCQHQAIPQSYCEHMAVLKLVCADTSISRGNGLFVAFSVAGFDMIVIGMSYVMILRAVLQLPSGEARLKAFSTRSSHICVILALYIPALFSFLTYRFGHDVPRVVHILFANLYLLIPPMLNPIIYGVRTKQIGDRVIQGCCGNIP
In short: as §1

OR52W1 (Homo sapiens) = molecular target: T12, OR52W1 (Homo sapiens) (UniProt Q6IF63)
T12 sequence (whole entry): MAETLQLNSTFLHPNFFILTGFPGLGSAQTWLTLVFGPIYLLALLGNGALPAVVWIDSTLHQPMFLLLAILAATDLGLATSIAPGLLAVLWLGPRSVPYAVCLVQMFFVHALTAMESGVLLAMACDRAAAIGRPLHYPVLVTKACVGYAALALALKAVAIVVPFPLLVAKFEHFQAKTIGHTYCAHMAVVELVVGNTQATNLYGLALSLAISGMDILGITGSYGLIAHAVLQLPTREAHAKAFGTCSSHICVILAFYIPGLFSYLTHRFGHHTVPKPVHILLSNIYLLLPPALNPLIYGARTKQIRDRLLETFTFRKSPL
In short: as §1

OR56A1 (Homo sapiens) = molecular target: T13, OR56A1 (Homo sapiens) (UniProt Q8NGH5)
T13 sequence (whole entry): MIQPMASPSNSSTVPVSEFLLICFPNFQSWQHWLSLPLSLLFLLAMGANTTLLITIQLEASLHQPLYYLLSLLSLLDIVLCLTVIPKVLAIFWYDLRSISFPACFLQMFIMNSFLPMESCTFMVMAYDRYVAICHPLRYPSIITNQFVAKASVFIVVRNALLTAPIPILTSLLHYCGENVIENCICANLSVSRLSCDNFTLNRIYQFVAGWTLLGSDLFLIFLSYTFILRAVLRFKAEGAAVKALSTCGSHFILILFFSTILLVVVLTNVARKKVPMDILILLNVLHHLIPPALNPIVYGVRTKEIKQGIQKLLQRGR
In short: as §1

OR56A3 (Homo sapiens) = molecular target: T14, OR56A3 (Homo sapiens) (UniProt Q8NH54)
T14 sequence (whole entry): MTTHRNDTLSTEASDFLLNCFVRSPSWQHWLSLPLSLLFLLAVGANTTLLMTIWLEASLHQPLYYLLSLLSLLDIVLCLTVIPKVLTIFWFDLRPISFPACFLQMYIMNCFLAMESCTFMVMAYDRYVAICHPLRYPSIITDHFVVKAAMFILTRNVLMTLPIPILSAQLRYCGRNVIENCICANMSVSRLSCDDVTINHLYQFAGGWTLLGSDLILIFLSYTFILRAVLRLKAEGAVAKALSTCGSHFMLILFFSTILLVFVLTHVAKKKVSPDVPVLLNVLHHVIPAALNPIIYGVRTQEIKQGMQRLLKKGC
In short: as §1

OR56A5 (Homo sapiens) = molecular target: T15, OR56A5 (Homo sapiens) (UniProt P0C7T3)
T15 sequence (whole entry): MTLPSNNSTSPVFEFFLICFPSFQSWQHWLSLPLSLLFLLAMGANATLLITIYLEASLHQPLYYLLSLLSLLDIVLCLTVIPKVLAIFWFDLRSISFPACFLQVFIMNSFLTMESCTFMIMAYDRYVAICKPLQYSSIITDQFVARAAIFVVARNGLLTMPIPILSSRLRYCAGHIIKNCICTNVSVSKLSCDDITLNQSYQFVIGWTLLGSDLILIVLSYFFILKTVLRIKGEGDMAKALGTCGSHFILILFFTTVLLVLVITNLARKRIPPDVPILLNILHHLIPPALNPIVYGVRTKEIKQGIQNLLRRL
In short: as §1

OR56B1 (Homo sapiens) = molecular target: T16, OR56B1 (Homo sapiens) (UniProt Q8NGI3)
T16 sequence (whole entry): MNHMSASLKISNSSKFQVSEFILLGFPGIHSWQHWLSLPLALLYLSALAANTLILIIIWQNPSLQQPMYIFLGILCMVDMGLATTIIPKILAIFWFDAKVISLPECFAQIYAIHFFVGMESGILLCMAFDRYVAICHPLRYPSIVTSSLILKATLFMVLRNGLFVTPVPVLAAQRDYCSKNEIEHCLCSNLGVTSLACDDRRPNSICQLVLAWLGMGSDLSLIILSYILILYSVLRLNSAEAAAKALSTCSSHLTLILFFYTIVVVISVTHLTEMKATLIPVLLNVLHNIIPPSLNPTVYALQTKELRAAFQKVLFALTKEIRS
In short: as §1

OR52L1 (Homo sapiens) [2] = molecular target: T17, OR52L1 (Homo sapiens) (UniProt Q8NGH7); remark: listed apart in the source
T17 sequence (whole entry): T5 sequence (whole entry) with R140C, R161C, T183K, R297W
In short: as §1

OR56A4 (Homo sapiens) = molecular target: T18, OR56A4 (Homo sapiens) (UniProt Q8NGH8)
T18 sequence (whole entry): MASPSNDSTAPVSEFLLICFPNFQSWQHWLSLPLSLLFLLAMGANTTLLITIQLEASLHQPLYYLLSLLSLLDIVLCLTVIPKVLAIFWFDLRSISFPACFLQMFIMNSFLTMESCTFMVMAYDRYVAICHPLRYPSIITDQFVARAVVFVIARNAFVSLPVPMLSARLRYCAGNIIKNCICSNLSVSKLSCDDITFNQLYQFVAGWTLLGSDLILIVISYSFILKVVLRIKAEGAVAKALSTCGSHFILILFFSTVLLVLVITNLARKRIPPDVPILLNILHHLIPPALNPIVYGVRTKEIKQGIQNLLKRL
In short: as §1

Measured: odorant receptor agonist call

OR52J3 (Homo sapiens), sequence (Q8NH60 whole entry): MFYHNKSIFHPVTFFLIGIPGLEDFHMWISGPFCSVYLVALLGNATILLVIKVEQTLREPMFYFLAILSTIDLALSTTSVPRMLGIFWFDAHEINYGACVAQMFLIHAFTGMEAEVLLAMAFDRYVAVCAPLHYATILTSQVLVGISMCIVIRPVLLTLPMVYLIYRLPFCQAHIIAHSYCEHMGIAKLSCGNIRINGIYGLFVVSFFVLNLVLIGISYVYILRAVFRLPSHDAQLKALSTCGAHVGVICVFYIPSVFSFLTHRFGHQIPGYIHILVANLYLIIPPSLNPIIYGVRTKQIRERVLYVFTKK

CCC1OC(C)=C(O)C1=O (stereo not given)
not listed: OR52L1 (Homo sapiens) [2] | OR56A4 (Homo sapiens)
inactive: all other assays above

CCCCCC(=O)C(C)C(C)=O (stereo not given)
not listed: OR52L1 (Homo sapiens) [1]
inactive: all other assays above
